Converted amounts (≈) assume the structure as drawn. The source made the active and inactive calls. The calls are words filed in the database; no cut-off is given here.
Tests used:
[1] = test system: Streptococcus gordonii; assay: Increase in pbp2B gene expression in penicillin-resistant Streptococcus gordonii with penicillin binding protein PR1_2 evolved mutation assessed as relative luciferase units relative to control; format: functional
Summary of the method: (§1)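 pbp promoter–luc transcriptional fusions integrated into the chromosome of resistant strain PR1_2evolved. Cells grown at 37°C in BHI without aeration from a 1/100 overnight inoculum. Penicillin G at 1/2× or 1/8× MIC added at OD620 0.12. Samples taken into sodium citrate pH 5.5, with 1 mM D-luciferin solution in glycylglycine/MgSO4 buffer added. Light read 10 s at 22°C; RLU normalised to OD620, expressed as % of untreated; means of six experiments.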

[2] = test system: Streptococcus gordonii; assay: Antibacterial activity against Streptococcus gordonii with non penicillin binding protein mutation; format: functional
[3] = test system: Streptococcus gordonii; assay: Antibacterial activity against Streptococcus gordonii with penicillin binding protein mutation; format: functional
[4] = test system: Streptococcus gordonii; assay: Antibacterial activity against penicillin-resistant Streptococcus gordonii with penicillin binding protein PR1_2 evolved mutation; format: functional
[5] = test system: Streptococcus gordonii; assay: Antibacterial activity against wild type penicillin-susceptible Streptococcus gordonii at 4 times MIC; format: functional, organism-based
Summary of the method: (§2)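 S. gordonii was grown at 37°C in BHI broth without aeration from a 1/100 inoculum of an overnight culture. Penicillin G was added once OD620 reached 0.12, and growth was followed by OD620 against an untreated culture.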

[6] = test system: Streptococcus gordonii; assay: Antibacterial activity against wild type penicillin-susceptible Streptococcus gordonii at 2 times MIC; format: functional, organism-based; summary of the method: as §2
[7] = test system: Streptococcus gordonii; assay: Induction of pbp2A gene expression in wild type penicillin-susceptible Streptococcus gordonii assessed as relative luciferase units relative to control; format: functional, organism-based
Summary of the method: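 The pbp2A promoter was fused to promoterless luc on the chromosome (integrative pJDC9) in S. gordonii grown in BHI at 37°C, and penicillin G was added at OD620 0.12. Samples of 100 µl went into sodium citrate pH 5.5, then 50 µl of 1 mM D-luciferin in glycylglycine/MgSO4 buffer was added. Light was read for 10 s after a 2 s delay at 22°C, normalized to OD620, and expressed as % of the untreated culture.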

[8] = test system: Streptococcus gordonii; assay: Increase in pbp1A gene expression in penicillin-resistant Streptococcus gordonii with penicillin binding protein PR1_2 evolved mutation assessed as relative luciferase units relative to control; format: functional; summary of the method: as §1
[9] = test system: Streptococcus gordonii; assay: Increase in pbp1B gene expression in penicillin-resistant Streptococcus gordonii with penicillin binding protein PR1_2 evolved mutation assessed as relative luciferase units relative to control; format: functional; summary of the method: as §1
[10] = test system: Streptococcus gordonii; assay: Increase in pbp2A gene expression in penicillin-resistant Streptococcus gordonii with penicillin binding protein PR1_2 evolved mutation assessed as relative luciferase units relative to control; format: functional; summary of the method: as §1
[11] = test system: Streptococcus gordonii; assay: Increase in pbp2X gene expression in penicillin-resistant Streptococcus gordonii with penicillin binding protein PR1_2 evolved mutation assessed as relative luciferase units relative to control; format: functional; summary of the method: as §1
[12] = test system: Streptococcus gordonii; assay: Increase in pbp1A gene expression in penicillin-resistant Streptococcus gordonii with penicillin binding protein PR1_2 evolved mutation at 1/2 times MIC assessed as relative luciferase units relative to control; format: functional, organism-based; summary of the method: as §1
[13] = test system: Streptococcus gordonii; assay: Increase in pbp2A gene expression in penicillin-resistant Streptococcus gordonii with penicillin binding protein PR1_2 evolved mutation at 1/2 times MIC assessed as relative luciferase units relative to control; format: functional, organism-based; summary of the method: as §1
[14] = test system: Streptococcus gordonii; assay: Increase in pbp1A gene expression in penicillin-resistant Streptococcus gordonii with penicillin binding protein PR1_2 evolved mutation at 1/8 times MIC assessed as relative luciferase units relative to control; format: functional, organism-based; summary of the method: as §1
[15] = test system: Streptococcus gordonii; assay: Effect on pbp2B gene expression in penicillin-resistant Streptococcus gordonii with penicillin binding protein PR1_2 evolved mutation assessed as relative luciferase units relative to control; format: functional, organism-based; summary of the method: as §1
[16] = test system: Streptococcus gordonii; assay: Effect on pbp2X gene expression in penicillin-resistant Streptococcus gordonii with penicillin binding protein PR1_2 evolved mutation assessed as relative luciferase units relative to control; format: functional, organism-based; summary of the method: as §1

## CC1(C)S[C@@H]2[C@H](NC(=O)Cc3ccccc3)C(=O)N2[C@H]1C(=O)O [PENICILLIN G]
[1]
  Activity: 1.39
[2]
  MIC: 0.008 µg/mL (≈ 0.0239 µM)
[3]
  MIC: 0.5 µg/mL (≈ 1.5 µM)
[4]
  MIC: 2 µg/mL (≈ 5.98 µM)
[5]
  Activity: Active
[6]
  Activity: Active
[7]
  Activity: Active
[8]
  Activity: 1.55
[9]
  Activity: 0.7
[10]
  Activity: 1.59
[11]
  Activity: 2.1
[12]
  Activity: Active
[13]
  Activity: Active
[14]
  Activity: Active
[15]
  Activity: inactive
[16]
  Activity: Active
